This is an account of results in ChEMBL document CHEMBL3120124, “Lead optimization of HMBA to develop potent HEXIM1 inducers” (Bioorg Med Chem Lett, 2014).

For series [1], the target named is T1, Protein HEXIM1 (Homo sapiens) (UniProt O94992).
T1 sequence (whole entry): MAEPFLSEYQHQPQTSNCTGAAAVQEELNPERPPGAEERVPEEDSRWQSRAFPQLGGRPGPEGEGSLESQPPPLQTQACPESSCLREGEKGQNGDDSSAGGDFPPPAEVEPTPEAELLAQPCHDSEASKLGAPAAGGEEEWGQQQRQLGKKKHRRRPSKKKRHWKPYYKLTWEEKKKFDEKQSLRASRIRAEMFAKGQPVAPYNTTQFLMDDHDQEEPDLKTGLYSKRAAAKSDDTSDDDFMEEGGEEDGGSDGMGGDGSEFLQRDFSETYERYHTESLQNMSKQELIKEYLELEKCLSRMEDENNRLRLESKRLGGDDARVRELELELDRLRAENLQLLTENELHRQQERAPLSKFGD
The series can be described thus: Induction of HEXIM1 protein expression in human LNCAP cells at 500 uM after 24 hrs by Western blotting analysis relative to control. The series is classed as cell-based. The method in brief:
(§1)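 LNCaP prostate cancer cells were treated for 24 h with vehicle, HMBA (5 mM; positive control) or analog at 500 μM, and selected analogs also at 100 μM. HEXIM1 was assessed by Western blot of cell extracts using a HEXIM1 antibody, with β-actin as loading control. Band intensities were quantified by densitometry. Representative of three independent experiments.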

The test system of another series is LNCaP. Briefly: Cytotoxicity against human LNCAP cells assessed as change in cell morphology at 500 uM. The series is classed as cell-based.
The target in series [2] is T1, Protein HEXIM1 (Homo sapiens). The series can be described thus: Induction of HEXIM1 protein expression in human LNCAP cells at 100 uM after 24 hrs by Western blotting analysis relative to control. The series is classed as cell-based. The method in brief:
as §1
A general note: A western blot detects proteins with antibodies after separation by electrophoresis.

A short description of series [3]: Solubility of the compound in water. The series is classed as physicochemical. The method in brief:
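Aqueous solubility was judged by the absence of precipitation in LNCaP cell culture medium at 100 μM.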

The target in series [4] is T1, Protein HEXIM1 (Homo sapiens). Briefly: Induction of HEXIM1 protein expression in human LNCAP cells at 0.5 mM after 24 hrs by Western blotting analysis relative to control. The series is classed as cell-based. The method in brief:
as §1

Series [5] shares this target. The series can be described thus: Induction of HEXIM1 protein expression in human LNCAP cells at 0.05 mM after 24 hrs by Western blotting analysis relative to control. The series is classed as cell-based.
The target is the same in series [6]. Briefly: Induction of HEXIM1 protein expression in human LNCAP cells at 0.1 mM after 24 hrs by Western blotting analysis relative to control. The series is classed as cell-based.
Series [7] shares this target. Briefly: Induction of HEXIM1 protein expression in human LNCAP cells after 24 hrs by Western blotting analysis. The series is classed as cell-based.
Series [8] shares this target. Briefly: Induction of HEXIM1 protein expression in human LNCAP cells at 1 mM after 24 hrs by Western blotting analysis relative to control. The series is classed as cell-based.
Series [9] has the same target. The series can be described thus: Induction of HEXIM1 protein expression in human LNCAP cells at 5 mM after 24 hrs by Western blotting analysis relative to control. The series is classed as cell-based.

Bounds are passed on as bounds.

As to `CS(=O)(=O)NCC1CCC(CNS(C)(=O)=O)CC1` (configuration not stated), in series [1], the fold change (FC) turned out to be 1.24.

As to `COc1ccc(C(=O)NCCCCCCNC(C)=O)cc1`, the Activity entry with LNCaP is “Toxic”. Moreover, in series [1], the fold change (FC) stood at 1.93.

Take `CS(=O)(=O)NC1CCC(NS(C)(=O)=O)CC1` (configuration not stated): the fold change (FC) in series [1] amounted to 0.67.

In the case of `CC(=O)N(C)Cc1ccc(CN(C)C(C)=O)cc1`, the fold change (FC) in series [2] is 3.8; in series [1] it was 2.2. The solubility in series [3] was > 100 µM.

On to `CS(=O)(=O)NCCCNS(C)(=O)=O`, for which the fold change (FC) amounted to 0.21 in [2] and 4.45 in series [1]. The solubility in series [3] is > 100 µM.

For the molecule `CN(CCCCCN(C)S(C)(=O)=O)S(C)(=O)=O`, in series [1], the fold change (FC) amounted to 0.05.

For `CS(=O)(=O)NCCCCCCNS(C)(=O)=O`, the fold change (FC) in series [1] was determined as 0.31.

As to `CC(=O)NC1CCC(NC(C)=O)CC1` (configuration not stated), the values for the fold change (FC) in series [2] and in series [1] were 0.06 and 1.88, respectively. In addition, in [3], the solubility was > 100 µM.

Consider `CN(C1CCC(N(C)S(C)(=O)=O)CC1)S(C)(=O)=O` (configuration not stated), for which the results for the fold change (FC) in [2] and in series [1] were 1.22 and 1.27, respectively. Besides, in [3], the solubility is > 100 µM.

`CC(=O)NCc1ccc(CNC(C)=O)cc1`: in series [1], the fold change (FC) was found to be 0.4.

For `CC(=O)NCCCCCCNC(=O)c1ccc(Cl)c([N+](=O)[O-])c1`, the fold change (FC) in series [1] worked out at 0.08.

Take `CS(=O)(=O)NCc1ccc(CNS(C)(=O)=O)cc1`: in [1], the fold change (FC) is 0.16.

For the molecule `COc1ccc(CC(=O)NCCCCCCNC(C)=O)cc1`, the fold change (FC) in [4] turned out to be 26.6; in [5] it was 1.72; in [2] it was 1.16; in series [6] it was 12.6; in [1], 2.8. The solubility in series [3] was > 100 µM. In addition, in series [7], the Activity entry is “Dose-dependent effect”.

Regarding `CCCC(=O)NCCCCCCNC(=O)CCC`, the fold change (FC) was 1.23 in [2] and 4.89 in series [1]. In addition, the solubility in [3] was > 100 µM. The Activity entry in series [7] was “Dose-dependent effect”.

As to `CC(=O)N(C)CCCCCN(C)C(C)=O`, the fold change (FC) in series [1] worked out at 0.05.

`CC(=O)N(C)C1CCC(N(C)C(C)=O)CC1` (configuration not stated): the fold change (FC) in series [2] came to 0.43; in [1], 3.09. The solubility in [3] is > 100 µM.

`CC(=O)N(C)CC1CCC(CN(C)C(C)=O)CC1` (configuration not stated): the fold change (FC) in series [1] worked out at 1.38.

In the case of `O=C(NCCCCCCNC(=O)c1ccccc1)c1ccccc1`, the fold change (FC) in series [1] was 0.46.

On to `CC(=O)N(C)CCCCCCN(C)C(C)=O`, for which the fold change (FC) in series [1] is 0.25.

On to `CC(=O)N(C)CCCN(C)C(C)=O`, for which, in series [1], the fold change (FC) stood at 0.44.

With `CC(=O)NCC1CCC(CNC(C)=O)CC1` (configuration not stated), the Activity result with LNCaP is “Toxic”. The fold change (FC) in series [1] worked out at 2.14.

Regarding `CN(CCCCCCN(C)S(C)(=O)=O)S(C)(=O)=O`, the fold change (FC) in series [2] was 1.55; in [1], 0.97. In series [3], the solubility was > 100 µM.

As for `CS(=O)(=O)NCCCCCNS(C)(=O)=O`, the fold change (FC) in series [1] was determined as 0.22.

In the case of `CC(=O)NCCCNC(C)=O`, the fold change (FC) in series [1] was found to be 0.68.

Consider `CCC(=O)NCCCCCCNC(=O)CC`, for which the fold change (FC) amounted to 1.34 in series [2] and 4.45 in series [1]. For the same molecule, in series [3], the solubility was > 100 µM. Further, in [7], the Activity entry was “Dose-dependent effect”.

For the molecule `CC(=O)NCCCCCCNC(=O)Oc1ccc(-c2ccccc2)cc1`, the figures for the fold change (FC) in series [2] and in series [1] were 0.61 and 1.07, respectively. In addition, the solubility in series [3] was > 100 µM.

As for `CC(=O)NCCCCCCNC(C)=O`, the fold change (FC) came to 8.15 in [4], 23.6 in series [8] and 2.21 in series [9].

Turning to `CN(CC1CCC(CN(C)S(C)(=O)=O)CC1)S(C)(=O)=O` (configuration not stated), the fold change (FC) in series [2] is 0.41; in series [1], 3.09. For the same molecule, the solubility in series [3] was > 100 µM.

Turning to `CN(Cc1ccc(CN(C)S(C)(=O)=O)cc1)S(C)(=O)=O`, the fold change (FC) in [2] amounted to 2; in series [1], 1.39. The solubility in series [3] is > 100 µM.

In the case of `CN(CCCN(C)S(C)(=O)=O)S(C)(=O)=O`, the fold change (FC) in series [2] was found to be 0.67; in series [1] it was 2.86. In series [3], the solubility was > 100 µM.

Turning to `CC(=O)NCCCCCNC(C)=O`, the fold change (FC) in [1] came out at 0.12.

For orientation: solubility means the concentration that dissolves in the medium under given conditions. Read a high solubility as a readily soluble substance.
